Source: ChEMBL document CHEMBL4414551, “Design, Synthesis, and Biological Evaluation of Substituted 4,6-Dihydrospiro[[1,2,3]triazolo[4,5-b]pyridine-7,3'-indoline]-2',5(3H)-dione Analogues as Potent NS4B Inhibitors for the Treatment of Dengue Virus Infection” (J Med Chem, 2019)

Tests used:
[1] = tested on: dengue virus type 2; assay: Antiviral activity against Dengue virus 2 NGC infected in human HuH7 replicon cells expressing Renilla luciferase and neomycin-resistance genes assessed as reduction in viral replication incubated for 48 hrs by luciferase reporter replicon-based assay; assay type: functional, organism-based; settings: Huh-7, 48 h
Summary of the method: (§1)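 Huh7 cells stably carrying a Renilla luciferase/neomycin-resistance replicon (DENV-1 WestPac, DENV-2 NGC, DENV-3 D3MY05-34640 or DENV-4 D4MY01-22713). Cells seeded at 10k per well and incubated overnight at 37 °C, 5% CO2. Then exposed to 2-fold serial compound dilutions for 48 h, in duplicate. Luciferase read with a live-cell substrate. EC50 from four-parameter logistic fit.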

[2] = Cytotoxicity in human HuH7 replicon cells infected with Dengue virus 2 NGC assessed as reduction in cell viability incubated for 48 hrs by Cell-titer-Glo reagent based assay; design: species or system Huh-7
Summary of the method: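 Huh7 cells or Huh7 replicon cells plated, then held at 37 °C with 5% CO₂ overnight. Exposed to 2-fold serial compound dilutions for 48 h, in duplicate. Viability read with CellTiter-Glo and normalized to 0.45% DMSO wells set at 100%. CC50 from four-parameter logistic fit.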

[3] = tested on: dengue virus type 4; assay: Antiviral activity against Dengue virus 4 D4MY01-22713 infected in human HuH7 replicon cells expressing Renilla luciferase and neomycin-resistance genes assessed as reduction in viral replication incubated for 48 hrs by luciferase reporter replicon-based assay; assay type: functional, organism-based; settings: D4MY01-22713, Huh-7, 48 h; summary of the method: as §1
[4] = tested on: dengue virus type 3; assay: Antiviral activity against Dengue virus 3 D3MY05-34640 infected in human HuH7 replicon cells expressing Renilla luciferase and neomycin-resistance genes assessed as reduction in viral replication incubated for 48 hrs by luciferase reporter replicon-based assay; assay type: functional, organism-based; settings: D3MY05-34640, Huh-7, 48 h; summary of the method: as §1
[5] = tested on: dengue virus type 1; assay: Antiviral activity against Dengue virus 1 WestPac infected in human HuH7 replicon cells expressing Renilla luciferase and neomycin-resistance genes assessed as reduction in viral replication incubated for 48 hrs by luciferase reporter replicon-based assay; assay type: functional, organism-based; settings: Huh-7, 48 h; summary of the method: as §1

| SMILES | EC50 [1] [nM] | CC50 at 48 h [2] [nM] | EC50 [3] [nM] | EC50 [4] [nM] | EC50 [5] [nM] |
| --- | --- | --- | --- | --- | --- |
| C[C@@H](c1ccc(Cl)cc1)n1nnc2c1NC(=O)C[C@]21C(=O)N(CCCCCCBr)c2ccc(Cl)cc21 | 3000 | > 10000 |  |  |  |
| C[C@@H](c1ccc(Cl)cc1)n1nnc2c1NC(=O)C[C@]21C(=O)N(Cc2ccc(Cl)nc2)c2ccc(Cl)cc21 | 78 | > 10000 | > 5000 | 6 | > 5000 |
| C[C@@H](c1ccc(Cl)cc1)n1nnc2c1NC(=O)C[C@]21C(=O)Nc2ccc(Cl)cc21 | 39 | > 10000 | > 5000 | 10 | > 5000 |
| C[C@@H](c1ccc(Cl)cc1)n1nnc2c1NC(=O)C[C@]21C(=O)N(CCC(C)(C)C)c2ccc(Cl)cc21 | 870 | > 10000 | 3900 | 82 | 1100 |
| C[C@@H](c1ccc(Cl)cc1)n1nnc2c1NC(=O)C[C@]21C(=O)N(CCN2CCC2)c2ccc(Cl)cc21 | 67 | > 10000 | > 5000 | 7 | > 5000 |
| C[C@@H](c1ccc(Cl)cc1)n1nnc2c1NC(=O)C[C@]21C(=O)N(Cc2ccccn2)c2ccc(Cl)cc21 | 20 | > 10000 | > 5000 | 3 | > 5000 |
| COCCCN1C(=O)C[C@]2(C(=O)Nc3ccc(Cl)cc32)c2nnn([C@@H](C)c3ccc(Cl)cc3)c21 | 8700 | > 10000 | > 10000 | 910 | > 10000 |
| C[C@@H](c1ccc(Cl)cc1)n1nnc2c1NC(=O)C[C@]21C(=O)N(CC2CC2)c2ccc(Cl)cc21 | 110 | > 10000 | > 5000 | 17 | 3100 |
| C[C@@H](c1ccc(Cl)cc1)n1nnc2c1NC(=O)C[C@]21C(=O)N(Cc2cc(C(C)(C)C)cc(C(C)(C)C)c2)c2ccc(Cl)cc21 | > 10000 | > 10000 | 4900 | 5900 | 4600 |
| CC(C)CN1C(=O)[C@]2(CC(=O)Nc3c2nnn3[C@@H](C)c2ccc(Cl)cc2)c2cc(Cl)ccc21 | 150 | > 10000 | > 5000 | 20 | 1300 |
| C[C@@H](c1ccc(Cl)cc1)n1nnc2c1NC(=O)C[C@]21C(=O)N(CCN2CCCCC2)c2ccc(Cl)cc21 | 74 | > 10000 | > 5000 | 5 | > 5000 |
| C[C@@H](c1ccc(Cl)cc1)n1nnc2c1NC(=O)C[C@]21C(=O)N(CCCN(C)C)c2ccc(Cl)cc21 | 25 | > 10000 | > 5000 | 1 | > 5000 |
| C[C@@H](c1ccc(Cl)cc1)n1nnc2c1NC(=O)C[C@]21C(=O)N(CCN2CCOCC2)c2ccc(Cl)cc21 | 75 | > 10000 | > 5000 | 17 | > 5000 |
| C[C@@H](c1ccc(Cl)cc1)n1nnc2c1NC(=O)C[C@]21C(=O)N(CCN(C)CCS(C)(=O)=O)c2ccc(Cl)cc21 | 77 | > 10000 | > 5000 | 18 | > 5000 |
| C[C@@H](c1ccc(Cl)cc1)n1nnc2c1NC(=O)C[C@]21C(=O)N(Cc2cccnc2)c2ccc(Cl)cc21 | 29 | > 10000 | > 5000 | 21 | 3200 |
| C[C@@H](c1ccc(Cl)cc1)n1nnc2c1NC(=O)C[C@]21C(=O)N(CCCCCCCCBr)c2ccc(Cl)cc21 | > 5000 | > 10000 |  |  |  |
